Only a selection was taken, and hits are over-represented in it overall.
Fibroblast inh: blocks proliferation of human lung fibroblasts; LL 47 human lung fibroblast viability, ATP luminescence; hits give low values; viability, % at 10 µM; hit rate 1.1% among 85,000;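 active = viability at or below 50% in the single dose screen; inactive = viability above 50%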;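 also: compound exposure lasted 72 h before the ATP readout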
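Material: Human LL 47 lung fibroblast cells | Input: 1,150 cells/well | Buffer or medium: IMEM plus 15% FBS | Compound dosing: 0.1% DMSO in all compound wells | Times: Overnight cell rest, 72 h compound treatment at 37 °C | Signal: CellTiter-Glo luminescence measuring cellular ATP | Measure: % viability versus median cells-only luminescence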
HUVEC prolif 384: blocks proliferation of human endothelial cells. HUVEC proliferation, CellTiter-Glo luminescence, 72 h; hits give low values. viability, % at 10 µM (by protocol). hit rate 1.1% among 86,000. AID 648;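 active = viability at or below 30%; inactive = viability above 30%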
HCT116 bCat-KO: beta-catenin-lacking colon tumor cell growth suppression; viability, % at 10 µM; hit rate 1.5% among 140,000; HCT116 beta-catenin knockout viability, CellTiter-Glo, 60 h; hits give low values;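 active = viability at or under a set limit, the compound median less 4 SD, cut at about 6% in these data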
H69AR growth 86K: growth inhibitors of human H69AR lung tumor cells. H69AR lung tumor viability, ATP luminescence, 72 h; hits give low values. viability, % at 10 µM. hit rate 6% among 85,000;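 active = viability at or below 40%; inactive = viability above 40%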;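 also: multidrug resistant small cell line overexpressing MRP-1 efflux transporter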
Calb biofilm kill: kills Candida albicans biofilms; inhibition, % at 6 µM; C. albicans biofilm + clotrimazole, Alamar Blue; hit rate 0.14% among 85,000;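 active = inhibition above 20%; inactive = inhibition below 20%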;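 also: preformed 24 hr biofilms exposed to compound for 48 hr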
PTEN del growth: growth suppressors of cells with PTEN tumor suppressor deletion; HCT116 PTEN-null viability, CellTiter-Glo, 60 h; hits give low values; hit rate 1.2% among 140,000; viability, % at 10 µM;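 active = viability at or below a set limit, 4 SD under the median of all tested compounds, cut at about 3.7% in these data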;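 also: PTEN knockout HCT116 line with beta catenin targeted HCT116 as companion control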
A number is an active result; . = inactive; / = no result shown.

SMILES | Fibroblast inh | HUVEC prolif 384 | HCT116 bCat-KO | H69AR growth 86K | Calb biofilm kill | PTEN del growth
COc1cc2c(cc1OC)CN(C(=O)c1cc3ccccc3oc1=O)CC2 | / | . | . | 24 | . | .
O=c1c2ccccc2n(Cc2ccc(Cl)cc2)c(=O)n1Cc1ccco1 | . | . | . | . | . | .
C/C(=N\NC(=O)Cc1cccc2ccccc12)c1ccncc1 | / | / | . | / | / | .
CCOC(=O)CSC1=C(C#N)C(=O)NC(c2ccc(OC)c(OC)c2)S1 (stereo not given) | . | . | . | 6.6 | . | .
Cn1c(SCC(=O)Nc2ncc(C(F)(F)F)cc2Cl)nnc1-c1ccc(Cl)cc1 | / | / | . | / | / | .
O=C(CCCCn1c(=O)c2ccccc2n(Cc2ccc(F)cc2)c1=O)NCc1ccco1 | . | . | . | 22 | . | .
Cc1c(C(=O)N2CCOCC2)[nH]c2c1C(=O)CC(c1ccccc1Cl)C2 (stereo not given) | . | . | . | 22 | . | .
Cc1cccc(C(=O)NNC2=C(C(=O)C(F)(F)F)CCC2)c1O | . | . | . | 25 | . | .
CCOC(=O)CSc1nc(N)c2c3c(sc2n1)CCCC3 | . | . | . | . | . | .
N#CC(c1ccccc1)c1ccc2c(C(F)(F)F)cc(C(F)(F)F)nc2n1 (stereo not given) | 39 | . | . | 24 | . | .
COc1ccc(-n2c(COc3ccc(Cl)cc3)nnc2SCc2ccc(C#N)cc2)cc1 | . | . | . | 32 | . | .
O=c1c2cccc3c(N4CCOCC4)ccc(c32)c2nc3ccccc3n12 | . | . | / | 28.0 | . | /
COc1ccc(-c2nc(NC(=O)Cn3c(=O)oc4ccccc43)sc2C)cc1 | / | / | . | / | / | .
Cc1ccc(S(=O)(=O)NC(=O)c2ccc(-c3ccc(-c4ccccc4)cc3)o2)c(C)c1 | / | / | . | / | / | .
Cc1cc(C)n(-c2nc(NCc3cccnc3)c3c4c(sc3n2)COC(C)(C)C4)n1 | . | . | 4.5 | . | . | .
CCc1ccc2[nH]c(=O)c(CN(CCCN3CCOCC3)C(=O)Nc3ccc(Cl)cc3)cc2c1 | . | 28 | . | 27 | . | .
Cc1sc(NC(=O)C2C3C=CC(C3)C2C(=O)O)c(C(N)=O)c1-c1ccc(C(C)C)cc1 (stereo not given) | / | / | . | / | / | .
CN1CCN(c2ncnc3c2sc2nc(N4CCOCC4)c4c(c23)CCC4)CC1 | . | . | / | . | . | /
CCOC(=O)c1ccc(NC(=O)CN2C(=O)C(C)SC(C)C2=O)cc1 (stereo not given) | / | / | . | / | / | .
CC1(C)CC(=O)C2=C(C1)c1c(ccc3ccccc13)NC2c1ccc(Br)o1 (stereo not given) | . | . | . | 33.1 | . | .
C/C=C/COC(=O)c1[nH]c2c(c1C)C(=O)CC(c1ccc(N(C)C)cc1)C2 (stereo not given) | . | . | . | 29 | . | .
CC1CCN(C(=O)CSc2nnc(-c3cccnc3)n2C2CCCCC2)CC1 | / | . | . | 26 | . | .
Cc1ccc(S(=O)(=O)N[C@@H](Cc2ccccc2)C(=O)CCl)cc1 | / | / | . | / | / | .
CCOC(=O)c1[nH]nc(-c2cc(CC)c(O)cc2O)c1-c1cscn1 | . | . | . | . | . | .
COC(=O)C1=CN(CC2CCCO2)C=C(C(=O)OC)C1c1ccccc1C(F)(F)F (stereo not given) | . | . | . | 37 | . | .
SMILES | Fibroblast inh | HUVEC prolif 384 | HCT116 bCat-KO | H69AR growth 86K | Calb biofilm kill | PTEN del growth
Oc1ccc(C=Nc2ccc(N3CCOCC3)cc2)c(O)c1 | . | . | . | . | . | .
COc1ccc(Cc2nc(C(=O)Nc3ccc(Cl)cc3)cs2)cc1 | . | 21 | . | . | . | .
CC(=O)NCC(=O)OCC(=O)c1ccc(Br)cc1 | / | / | . | / | / | .
O=[N+]([O-])c1cnccc1Nc1cccc(F)c1 | . | . | . | . | . | .
O=C1CC(c2ccco2)Cc2nc(Nc3nc(-c4ccccc4)c4ccccc4n3)ncc21 (stereo not given) | 25 | . | 3.4 | / | . | 3.5
CC1(C)Cc2c(sc3nc(SCC#N)n(C4CCCCC4)c(=O)c23)CO1 | . | . | / | . | . | /
CC1=C(C(=O)Nc2ccccc2)C(c2ccc(C)o2)N2C(=O)CSC2=N1 (stereo not given) | . | . | . | . | . | .
c1ccc(-c2nnc(Cn3c4ccccc4c4nc5ccccc5nc43)o2)cc1 | . | . | / | 11 | . | /
Cc1sc2nc(CN3CCC(C)CC3)nc(Cl)c2c1C | / | / | 0.9 | / | / | 0.8
Cc1ccc(S(=O)(=O)N=S(CCO)CCO)cc1 | / | / | . | / | / | .
Cc1ccc(-c2nc3ccccc3c(=O)n2NC(=S)N(C)C)cc1 | / | / | . | / | / | .
COc1ccccc1-c1nnc2sc(-c3cc4ccccc4o3)nn12 | 49 | . | . | 31 | . | .
CCC(=O)Nc1nonc1-c1nc2ccccc2n1Cc1ccc(Cl)c(Cl)c1 | . | . | / | 16 | . | /
COc1ccc(-c2cc(C(F)(F)F)nc(N3CCOCC3)n2)cc1 | . | . | . | . | . | .
COc1ccc(F)cc1S(=O)(=O)N1CC(C)CC(C)C1 (stereo not given) | . | . | . | . | . | .
CCOC(=O)c1c(NC(=O)Cn2c(C)nc3ccccc32)sc2c1CCC2 | . | . | . | 36 | . | .
Nc1ccc(/C=C/C(=O)c2ccco2)cc1 | / | / | . | / | / | .
COC(=O)Nc1ccc(S(=O)(=O)N2c3ccccc3CCC2C)cc1 (stereo not given) | 49 | . | . | 16 | . | .
Cc1onc(-c2ccccc2Cl)c1C(=O)OCC(=O)Nc1ccc2c(c1)OCO2 | . | . | . | . | 25 | .
OCCOCCn1c2ccccc2c2ccccc21 | . | . | . | . | . | .
O=c1oc(-c2ccccc2F)nc2c1cnn2-c1ccccc1 | . | 5.9 | . | . | . | .
CCc1ccccc1NC(=O)CN(C)C(=O)Cn1ncc(Cl)c(Cl)c1=O | / | / | 1.8 | / | / | 1.8
CCCCOc1ccc(C(=O)NC)cc1 | . | . | . | . | . | .
Cc1cc(C)nc(-n2nc(C)cc2NC(=O)CN2CCC(C)CC2)n1 | . | . | . | 9.5 | / | .
O=C(Nc1ccc([N+](=O)[O-])cc1)Nc1nc(-c2ccc(Cl)s2)cs1 | / | / | 1.5 | / | / | 1.2
O=C(Cn1c(-c2cncs2)nc2ccccc21)NCCc1ccccc1 | . | . | . | 17.8 | . | .
COc1cc(CNn2cn[nH]c2=S)cc(Cl)c1OCc1ccccc1 | / | / | . | / | / | .
CCOC(=O)c1[nH]c2ccc(OC)cc2c1NC(=S)N1CCN(c2ccccc2OC)CC1 | / | / | . | / | / | .
Cc1cc2ncn(S(=O)(=O)c3ccc(S(=O)(=O)N4CCCCCC4)cc3)c2cc1C | . | . | / | 35 | . | /

High-throughput results: PubChem BioAssay, several laboratories
